Assay results taken from ChEMBL document CHEMBL3244382, “Structural requirements for antileukemic activity among the naturally occurring and semisynthetic maytansinoids” (J Med Chem, 1978).
Converted amounts (≈) assume the structure as drawn. The source made the active and inactive calls.

Legend:
[1] = tested on: Mus musculus; experiment: Toxicity in PS mouse allografted with mouse P388 cells assessed as change in body weight at 6.3 ug/kg relative to control; format: organism-based; details: in vivo, 0.0063 mg/kg
In short: (§1)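 P388 (PS) leukemia in mice, 6 mice per dose group. Weight change is the difference in grams between treated and control animals. Survivors are recorded on toxicity day, normally 4 days after the first injection.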

[2] = tested on: Paracentrotus lividus; experiment: Antimitotic activity against sea urchin eggs assessed as drug level causing inhibition of mitosis; format: functional; details: Egg
[3] = tested on: Mus musculus; experiment: Toxicity in PS mouse allografted with mouse P388 cells assessed as change in body weight at 3.1 ug/kg relative to control; format: organism-based; details: in vivo, 0.0031 mg/kg; in short: as §1
[4] = tested on: Mus musculus; experiment: Toxicity in PS mouse allografted with mouse P388 cells assessed as change in body weight at 1.1 ug/kg relative to control; format: organism-based; details: in vivo, 0.0011 mg/kg; in short: as §1
[5] = tested on: Mus musculus; experiment: Toxicity in PS mouse allografted with mouse P388 cells assessed as survival at 6.3 ug/kg after 4 days; format: organism-based; details: in vivo, 0.0063 mg/kg, 96 h
In short: (§2)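 PS (P388) leukemic mice, six started per dose group. Toxicity scored as survivors on the toxicity day over the number of mice started. The toxicity day is normally 4 days after the first injection.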

[6] = tested on: P388; experiment: Antitumor activity against mouse P388 cells allografted in PS mouse assessed as median survival time at 6.3 ug/kg relative to control; format: functional
In short: (§3)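 P388 leukemia (PS) in mice, six mice started per dose group. Read-out is T/C: median survival time of the treated group divided by that of the untreated control group, expressed as a percent. The NIH protocol counts a compound as active when T/C > 125%.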

[7] = tested on: Mus musculus; experiment: Toxicity in PS mouse allografted with mouse P388 cells assessed as change in body weight at 100 ug/kg relative to control; format: organism-based; details: in vivo, 0.1 mg/kg; in short: as §1
[8] = tested on: Mus musculus; experiment: Toxicity in PS mouse allografted with mouse P388 cells assessed as survival at 12.5 ug/kg after 4 days; format: organism-based; details: in vivo, 0.0125 mg/kg, 96 h; in short: as §2
[9] = tested on: P388; experiment: Antitumor activity against mouse P388 cells allografted in PS mouse assessed as median survival time at 1.1 ug/kg relative to control; format: functional; in short: as §3
[10] = tested on: P388; experiment: Antitumor activity against mouse P388 cells allografted in PS mouse assessed as median survival time at 0.4 ug/kg relative to control; format: functional; in short: as §3
[11] = tested on: Mus musculus; experiment: Toxicity in PS mouse allografted with mouse P388 cells assessed as survival at 1.1 ug/kg after 4 days; format: organism-based; details: in vivo, 0.0011 mg/kg, 96 h; in short: as §2
[12] = tested on: Mus musculus; experiment: Toxicity in PS mouse allografted with mouse P388 cells assessed as survival at 100 ug/kg after 4 days; format: organism-based; details: in vivo, 0.1 mg/kg, 96 h; in short: as §2
[13] = tested on: Mus musculus; experiment: Toxicity in PS mouse allografted with mouse P388 cells assessed as survival at 0.4 ug/kg after 4 days; format: organism-based; details: in vivo, 0.0004 mg/kg, 96 h; in short: as §2
[14] = tested on: Mus musculus; experiment: Toxicity in PS mouse allografted with mouse P388 cells assessed as change in body weight at 0.2 ug/kg relative to control; format: organism-based; details: in vivo, 0.0002 mg/kg
In short: (§4)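 PS (P388 leukemia) mice, six per dose group. Toxicity read as the difference in grams between the weights of treated and control animals.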

[15] = tested on: Mus musculus; experiment: Toxicity in PS mouse allografted with mouse P388 cells assessed as change in body weight at 25 ug/kg relative to control; format: organism-based; details: in vivo, 0.025 mg/kg; in short: as §1
[16] = tested on: P388; experiment: Antitumor activity against mouse P388 cells allografted in PS mouse assessed as median survival time at 0.2 ug/kg relative to control; format: functional; in short: as §3
[17] = tested on: P388; experiment: Antitumor activity against mouse P388 cells allografted in PS mouse assessed as median survival time at 25 ug/kg relative to control; format: functional; in short: as §3
[18] = tested on: P388; experiment: Antitumor activity against mouse P388 cells allografted in PS mouse assessed as median survival time at 12.5 ug/kg relative to control; format: functional; in short: as §3
[19] = tested on: Mus musculus; experiment: Toxicity in PS mouse allografted with mouse P388 cells assessed as survival at 3.1 ug/kg after 4 days; format: organism-based; details: in vivo, 0.0031 mg/kg, 96 h; in short: as §2
[20] = tested on: Mus musculus; experiment: Toxicity in PS mouse allografted with mouse P388 cells assessed as change in body weight at 50 ug/kg relative to control; format: organism-based; details: in vivo, 0.05 mg/kg; in short: as §1
[21] = tested on: P388; experiment: Antitumor activity against mouse P388 cells allografted in PS mouse assessed as median survival time at 3.1 ug/kg relative to control; format: functional; in short: as §3
[22] = tested on: Mus musculus; experiment: Toxicity in PS mouse allografted with mouse P388 cells assessed as change in body weight at 0.8 ug/kg relative to control; format: organism-based; details: in vivo, 0.0008 mg/kg; in short: as §4
[23] = tested on: KB; experiment: Cytotoxicity against human KB cells; format: functional; details: read-out: ED50 (the source's name)
[24] = tested on: Mus musculus; experiment: Toxicity in PS mouse allografted with mouse P388 cells assessed as change in body weight at 0.4 ug/kg relative to control; format: organism-based; details: in vivo, 0.0004 mg/kg; in short: as §4
[25] = tested on: Mus musculus; experiment: Toxicity in PS mouse allografted with mouse P388 cells assessed as survival at 0.8 ug/kg after 4 days; format: organism-based; details: in vivo, 0.0008 mg/kg, 96 h; in short: as §2
[26] = tested on: P388; experiment: Antitumor activity against mouse P388 cells allografted in PS mouse assessed as median survival time at 50 ug/kg relative to control; format: functional; in short: as §3
[27] = biological target: Tubulin (Homo sapiens) (UniProt P68371+Q9H4B7+P0DPH7+P68366+Q13509+Q71U36+P04350+Q3ZCM7+P07437+P68363+Q9BQE3+Q6PEY2+Q13885+Q9BVA1+Q9BUF5); experiment: Inhibition of brain tubulin polymerization (unknown origin) at 37 degC by spectrophotometry
[28] = tested on: Mus musculus; experiment: Toxicity in PS mouse allografted with mouse P388 cells assessed as change in body weight at 12.5 ug/kg relative to control; format: organism-based; details: in vivo, 0.0125 mg/kg; in short: as §1
[29] = tested on: P388; experiment: Antitumor activity against mouse P388 cells allografted in PS mouse assessed as median survival time at 0.8 ug/kg relative to control; format: functional; in short: as §3
[30] = tested on: Mus musculus; experiment: Toxicity in PS mouse allografted with mouse P388 cells assessed as survival at 50 ug/kg after 4 days; format: organism-based; details: in vivo, 0.05 mg/kg, 96 h; in short: as §2
[31] = tested on: Mus musculus; experiment: Toxicity in PS mouse allografted with mouse P388 cells assessed as survival at 25 ug/kg after 4 days; format: organism-based; details: in vivo, 0.025 mg/kg, 96 h; in short: as §2
[32] = tested on: Mus musculus; experiment: Toxicity in PS mouse allografted with mouse P388 cells assessed as survival at 0.2 ug/kg after 4 days; format: organism-based; details: in vivo, 0.0002 mg/kg, 96 h; in short: as §2
[33] = tested on: P388; experiment: Antitumor activity against mouse P388 cells allografted in PS mouse assessed as median survival time at 100 ug/kg relative to control; format: functional; in short: as §3

For `COc1cc2cc(c1Cl)N(C)C(=O)/C=C/[C@]1(C)O[C@H]1[C@H](C)[C@@H]1C[C@@](O)(NC(=O)O1)[C@H](OC)/C=C/C=C(\C)C2`, which Activity [1] is on record?
The Activity was 0.3 g.

What about the Activity [2] of the same compound?
The Activity was 1 µM.

What about the Activity [3] of the same compound?
The Activity was 0.4 g.

And the Activity [4]?
The Activity was 2 g.

And the Activity [5]?
Its Activity is “Non-toxic”.

What about the T/C [6] of the same compound?
The T/C was less than 80%.

What about the Activity [7] of the same compound?
Its Activity is 1 g.

And the Activity [8]?
Its Activity is “Non-toxic”.

What about the T/C [9] of the same compound?
The T/C was 90%.

What about the T/C [10] of the same compound?
The T/C was 90%.

And the Activity [11]?
Its Activity is “Non-toxic”.

What about the Activity [12] of the same compound?
Its Activity is “Non-toxic”.

And the Activity [13]?
The Activity was “Non-toxic”.

What about the Activity [14] of the same compound?
Its Activity is 2.1 g.

What about the Activity [15] of the same compound?
The Activity was 1.7 g.

What about the T/C [16] of the same compound?
Its T/C is 90%.

And the T/C [17]?
Its T/C is less than 80%.

And the T/C [18]?
Its T/C is less than 80%.

And the Activity [19]?
The Activity was “Non-toxic”.

What about the Activity [20] of the same compound?
The Activity was 2.6 g.

What about the T/C [21] of the same compound?
Its T/C is 90%.

What about the Activity [22] of the same compound?
Its Activity is 2.8 g.

What about the EC50 [23] of the same compound?
Its EC50 is 0.025 µg/mL (≈ 0.0457 µM).

And the Activity [24]?
The Activity was 2.5 g.

What about the Activity [25] of the same compound?
Its Activity is “Non-toxic”.

And the T/C [26]?
The T/C was less than 80%.

What about the inhibition [27] of the same compound?
The inhibition was “Active”.

What about the Activity [28] of the same compound?
Its Activity is 1 g.

And the T/C [29]?
Its T/C is 90%.

And the Activity [30]?
The Activity was “Non-toxic”.

And the Activity [31]?
Its Activity is “Non-toxic”.

What about the Activity [32] of the same compound?
The Activity was “Non-toxic”.

And the T/C [33]?
The T/C was 110%.
